Results as given in paper PMC3483416 (Archives of biochemistry and biophysics, 2012).

Experiments:
ITC: binding = assay: ITC: binding
Outline: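 25 × 10 μl injections of 50 μM full-length BclXL into a cell of 2 mM TOCL/DHPC bicelles (1:4 molar ratio, stirred 2 h at 37 °C in buffer). 25 °C; 50 mM buffer (acetate pH 4 to CAPS pH 10) with 100 mM NaCl, 1 mM EDTA and 5 mM β-mercaptoethanol. Buffer-titration heats subtracted. Kd and ΔH from a one-site fit; TΔS = ΔH − ΔG. ≥3 repeats.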

Near-UV CD of BclXL = type: physicochemical; conditions: 30μM BclXL, 25°C
Outline: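 Near-UV spectra recorded on 30 μM His-tagged full-length human BclXL in 50 mM acetate pH 4, phosphate pH 6, Tris pH 8 or CAPS pH 10. 25 °C; 10-mm quartz cuvette; 260–340 nm; 2-nm slit; 10 nm/min. Spectra normalized against buffer references. At least three repeats.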

[1] = Analytical light scattering; type: physicochemical; conditions: for Mw (weighted-average molar mass): Superdex 200, 10°C; for P (population of species): integration of elution peak
Outline: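 Full-length His-tagged human BclXL, 50 μM starting concentration, run on Superdex 200 SEC at 1 ml/min and 10 °C in 50 mM buffer (pH 4–10) with 100 mM NaCl, 1 mM EDTA and 5 mM β-mercaptoethanol. Inline triple-angle SLS, 90° DLS and refractive-index concentration detection. Mw, Mn and Rg from Zimm treatment; Rh from autocorrelation fit. Errors one SD, ≥3 independent runs.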

Far-UV CD of BclXL = type: physicochemical; conditions: 5μM BclXL, 25°C
Outline: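 Far-UV spectra of 5 μM full-length human BclXL in 50 mM acetate (pH 4), phosphate (pH 6), Tris (pH 8) or CAPS (pH 10). 25 °C; 2-mm quartz cuvette; 190–250 nm; 2-nm slit; 10 nm/min scan. Buffer reference spectra subtracted. At least three repeats.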

[2] = Steady-state intrinsic tryptophan fluorescence of BclXL; type: physicochemical; conditions: 5μM BclXL, excitation 290nm, 25 °C
Outline: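 Tryptophan emission of 5 μM full-length human BclXL (N-His, E. coli-expressed) alone in 50 mM acetate pH 4, phosphate pH 6, Tris pH 8 or CAPS pH 10. 25 °C, 10-mm cuvette; excitation 290 nm; emission scanned 300–500 nm; 2.5-nm bandwidths. Spectra corrected against buffer reference. At least three repeats.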

[3] = Acrylamide quenching of BclXL intrinsic fluorescence; type: physicochemical; conditions: 5μM BclXL, excess acrylamide, 25 °C
Outline: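 Intrinsic fluorescence quenching: 5 μM His-tagged full-length human BclXL with excess acrylamide in 50 mM acetate (pH 4), phosphate (pH 6), Tris (pH 8) or CAPS (pH 10). 25 °C, 10-mm cuvette; excitation 290 nm; emission 300–500 nm; 2.5-nm bandwidths. […] Q = (Φo−Φ)/Φo × 100% from integrated spectral areas. At least three repeats.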

[4] = Dimer, pH 6, ± SD, n at least 3
[5] = Dimer, pH 8, ± SD, n at least 3
[6] = Dimer, pH 10, ± SD, n at least 3
[7] = Megamer, pH 4, ± SD, n at least 3
[8] = Monomer, pH 6, ± SD, n at least 3
[9] = Monomer, pH 8, ± SD, n at least 3
[10] = Multimer, pH 6, ± SD, n at least 3
[11] = Multimer, pH 8, ± SD, n at least 3
[12] = Multimer, pH 10, ± SD, n at least 3
[13] = Polymer, pH 6, ± SD, n at least 3
[14] = Polymer, pH 8, ± SD, n at least 3
[15] = Polymer, pH 10, ± SD, n at least 3

For “full-length BclXL: Full-length human BclXL (residues 1-233), N-terminal His-tag, expressed in Escherichia coli”, the TΔS (ITC: binding; pH 4, acetate, 25 °C, TΔS=ΔH-ΔG, ± SD, n at least 3) was -53.73 ± 4.1 kcal/mol, the ΔH (ITC: binding; pH 4, acetate, 25 °C, ± SD, n at least 3) was -63.00 ± 4.2 kcal/mol and the ΔG (ITC: binding; pH 4, acetate, 25 °C, ΔG=RTlnKd, ± SD, n at least 3) was -9.26 ± 0.1 kcal/mol. For the same substance, the “binding to TOCL/DHPC bicelles, in words” value (ITC: binding; pH 4-10) was “only under acidic conditions”, the “near-UV CD signal” value (Near-UV CD of BclXL; acidic pH (pH 4)) was “substantially attenuated” and the “near-UV CD signal” value (Near-UV CD of BclXL; alkaline conditions (pH 8 and 10)) was “also attenuated”. For the same substance, the “near-UV CD signal” value (Near-UV CD of BclXL; pH 6) was “strong near-UV CD signal”, the “Mw (weighted-average molar mass)” value ([1]; Dimer, pH 6, phosphate, 50μM loaded, ± SD, n at least 3) was 61 ± 3 kD and the “P (population of species)” value ([1]; Dimer, pH 6) was 11%. The “Mn (number-average molar mass)” value [1, 4] was 59 ± 2 kD, the Mw/Mn [1, 4] was 1.02 ± 0.01 and the “Rh (weighted-average hydrodynamic radius)” value [1, 4] was 49 ± 4 Å. The “Mw (weighted-average molar mass)” value ([1]; Dimer, pH 8, Tris, 50μM loaded, ± SD, n at least 3) was 62 ± 4 kD, the “P (population of species)” value ([1]; Dimer, pH 8) was 5% and the “Mn (number-average molar mass)” value [1, 5] was 61 ± 2 kD. The Mw/Mn [1, 5] was 1.01 ± 0.01, the “Rh (weighted-average hydrodynamic radius)” value [1, 5] was 48 ± 2 Å and the “Mw (weighted-average molar mass)” value ([1]; Dimer, pH 10, CAPS, 50μM loaded, ± SD, n at least 3) was 61 ± 3 kD. The “P (population of species)” value ([1]; Dimer, pH 10) was 5%, the “Mn (number-average molar mass)” value [1, 6] was 60 ± 3 kD and the Mw/Mn [1, 6] was 1.02 ± 0.01. For the same substance, the “Rh (weighted-average hydrodynamic radius)” value [1, 6] was 49 ± 3 Å, the “Mw (weighted-average molar mass)” value ([1]; Megamer, pH 4, acetate, 50μM loaded, ± SD, n at least 3) was 33805 ± 2821 kD and the “Mn (number-average molar mass)” value ([1]; Megamer, pH 4, 50μM loaded, 10°C, ± SD, n at least 3) was 33085 ± 2623 kD. For the same substance, the “P (population of species)” value ([1]; Megamer, pH 4) was 100%, the Mw/Mn [1, 7] was 1.02 ± 0.01 and the “Rg (weighted-average radius of gyration)” value [1, 7] was 783 ± 86 Å. For the same substance, the Rg/Rh [1, 7] was 2.40 ± 0.16, the “Rh (weighted-average hydrodynamic radius)” value [1, 7] was 324 ± 23 Å and the “Mw (weighted-average molar mass)” value ([1]; Monomer, pH 6, phosphate, 50μM loaded, ± SD, n at least 3) was 32 ± 2 kD. The “P (population of species)” value ([1]; Monomer, pH 6) was 31%, the “Mn (number-average molar mass)” value [1, 8] was 31 ± 2 kD and the Mw/Mn [1, 8] was 1.01 ± 0.01. For the same substance, the “Rh (weighted-average hydrodynamic radius)” value [1, 8] was 26 ± 1 Å, the “Mw (weighted-average molar mass)” value ([1]; Monomer, pH 8, Tris, 50μM loaded, ± SD, n at least 3) was 31 ± 1 kD and the “P (population of species)” value ([1]; Monomer, pH 8) was 7%. The “Mn (number-average molar mass)” value [1, 9] was 30 ± 2 kD, the Mw/Mn [1, 9] was 1.00 ± 0.00 and the “Rh (weighted-average hydrodynamic radius)” value [1, 9] was 34 ± 2 Å. For the same substance, the “Mw (weighted-average molar mass)” value ([1]; Monomer, pH 10, CAPS, 50μM loaded, ± SD, n at least 3) was 31 ± 2 kD, the “P (population of species)” value ([1]; Monomer, pH 10) was 9% and the “Mw (weighted-average molar mass)” value ([1]; Multimer, pH 6, phosphate, 50μM loaded, ± SD, n at least 3) was 595 ± 45 kD. The “P (population of species)” value ([1]; Multimer, pH 6) was 37%, the “Mn (number-average molar mass)” value [1, 10] was 577 ± 39 kD and the Mw/Mn [1, 10] was 1.03 ± 0.02. The “Rg (weighted-average radius of gyration)” value [1, 10] was 141 ± 5 Å, the Rg/Rh [1, 10] was 1.47 ± 0.02 and the “Rh (weighted-average hydrodynamic radius)” value [1, 10] was 95 ± 3 Å. The “Mw (weighted-average molar mass)” value ([1]; Multimer, pH 8, Tris, 50μM loaded, ± SD, n at least 3) was 364 ± 32 kD, the “P (population of species)” value ([1]; Multimer, pH 8) was 51% and the “Mn (number-average molar mass)” value [1, 11] was 325 ± 33 kD. The Mw/Mn [1, 11] was 1.11 ± 0.01, the “Rg (weighted-average radius of gyration)” value [1, 11] was 98 ± 4 Å and the Rg/Rh [1, 11] was 1.08 ± 0.02. For the same substance, the “Rh (weighted-average hydrodynamic radius)” value [1, 11] was 90 ± 2 Å, the “Mw (weighted-average molar mass)” value ([1]; Multimer, pH 10, CAPS, 50μM loaded, ± SD, n at least 3) was 461 ± 21 kD and the “P (population of species)” value ([1]; Multimer, pH 10) was 50%. For the same substance, the “Mn (number-average molar mass)” value [1, 12] was 448 ± 23 kD, the Mw/Mn [1, 12] was 1.03 ± 0.01 and the “Rg (weighted-average radius of gyration)” value [1, 12] was 131 ± 5 Å. The Rg/Rh [1, 12] was 1.21 ± 0.01, the “Rh (weighted-average hydrodynamic radius)” value [1, 12] was 108 ± 4 Å and the “Mw (weighted-average molar mass)” value ([1]; Polymer, pH 6, phosphate, 50μM loaded, ± SD, n at least 3) was 3521 ± 292 kD. The “P (population of species)” value ([1]; Polymer, pH 6) was 21%, the “Mn (number-average molar mass)” value [1, 13] was 3101 ± 201 kD and the Mw/Mn [1, 13] was 1.13 ± 0.03. The “Rg (weighted-average radius of gyration)” value [1, 13] was 230 ± 12 Å, the Rg/Rh [1, 13] was 1.22 ± 0.02 and the “Rh (weighted-average hydrodynamic radius)” value [1, 13] was 187 ± 9 Å. For the same substance, the “Mw (weighted-average molar mass)” value ([1]; Polymer, pH 8, Tris, 50μM loaded, ± SD, n at least 3) was 3729 ± 246 kD, the “P (population of species)” value ([1]; Polymer, pH 8) was 37% and the “Mn (number-average molar mass)” value [1, 14] was 3226 ± 236 kD. The Mw/Mn [1, 14] was 1.15 ± 0.02, the “Rg (weighted-average radius of gyration)” value [1, 14] was 218 ± 12 Å and the Rg/Rh [1, 14] was 1.15 ± 0.03. The “Rh (weighted-average hydrodynamic radius)” value [1, 14] was 188 ± 11 Å, the “Mw (weighted-average molar mass)” value ([1]; Polymer, pH 10, CAPS, 50μM loaded, ± SD, n at least 3) was 3189 ± 229 kD and the “P (population of species)” value ([1]; Polymer, pH 10) was 36%. The “Mn (number-average molar mass)” value [1, 15] was 3018 ± 212 kD, the Mw/Mn [1, 15] was 1.06 ± 0.02 and the “Rg (weighted-average radius of gyration)” value [1, 15] was 232 ± 13 Å. For the same substance, the Rg/Rh [1, 15] was 1.14 ± 0.02, the “Rh (weighted-average hydrodynamic radius)” value [1, 15] was 202 ± 7 Å and the mass of megamer ([1]; acidic conditions (pH 4)) was ~ 34,000 kD. For the same substance, the “monomeric units in megadalton oligomer” value ([1]; acidic conditions (pH 4)) was “more than 1000 monomeric units”, the Mw/Mn ([1]; megadalton oligomer, pH 4, text) was less than 1.05 and the Mw/Mn ([1]; monomeric and dimeric forms) was less than 1.05. The Rg/Rh ([1]; multimer and polymer) was greater than 1.05, the mass of monomer ([1]; pH 6 and higher) was ~ 31 kD and the “intensity of far-UV spectrum” value (Far-UV CD of BclXL; pH 4-10) was “steadily increases with increasing pH”. For the same substance, the “far-UV CD band, first” value (Far-UV CD of BclXL; all pH conditions) was “around 208 nm”, the “far-UV CD band, second” value (Far-UV CD of BclXL; all pH conditions) was roughly 222 nm and the “intrinsic fluorescence vs pH” value ([2]; pH 4, 6, 8, 10) was “drops as the pH changes from 4 to 6, it undergoes substantial enhancement at pH 8 only to drop again at pH 10”. For the same substance, the tryptophan emission maximum ([2]; pH-independent) was “around 338 nm” and the “fluorescence quenching by acrylamide vs pH” value [3] was “optimal quenching occurs at pH 6”.
